Data set [1] has as its target T1, LdAI (Leishmania donovani, UniProt A0A3Q8IA09).
T1 sequence (A0A3Q8IA09 1-398): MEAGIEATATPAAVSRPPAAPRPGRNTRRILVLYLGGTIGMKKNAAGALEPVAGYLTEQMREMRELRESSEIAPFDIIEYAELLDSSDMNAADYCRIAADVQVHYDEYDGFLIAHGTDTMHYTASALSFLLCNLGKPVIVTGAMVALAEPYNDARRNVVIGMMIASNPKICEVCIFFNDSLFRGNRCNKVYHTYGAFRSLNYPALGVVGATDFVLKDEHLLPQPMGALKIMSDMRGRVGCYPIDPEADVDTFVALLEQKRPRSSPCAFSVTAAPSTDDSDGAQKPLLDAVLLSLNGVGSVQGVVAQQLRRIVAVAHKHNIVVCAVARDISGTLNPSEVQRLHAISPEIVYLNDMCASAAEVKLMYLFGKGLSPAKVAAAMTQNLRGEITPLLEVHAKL
The experiment in a line: Competitive inhibition assay, Gln hydrolysis kinetics. The format is biochemical. To be noted: Gln as substrate, LdAI alone, no inhibitor.

Data set [2] concerns LdAI transfected amastigotes (WT-LdAI). The experiment in a line: MTT survival of LdAI transfected axenic amastigotes. The format is cell-based, Leishmania donovani.
Data set [3] has as its system LdAI transcript in axenic amastigotes. The experiment in a line: Real-time PCR of LdAI expression, axenic amastigotes. The format is cell-based, Leishmania donovani. To be noted: AmB treated vs untreated. A general note: Real-time PCR tracks product formation cycle by cycle.
Data set [4] relates to LdAI transcript in promastigotes. The data set is described as follows: Semi quantitative RT-PCR and real-time PCR of LdAI expression, promastigotes. The format is cell-based, Leishmania donovani. As to conditions: 0.125 μg/ml AmB for 8 h vs untreated.
Data set [5] relates to L. donovani wild type AG83 (WT) promastigotes. The data set is described as follows: MTT survival of wild type promastigotes. The format is cell-based. To be noted: Leishmania donovani, 48 h. Put shortly: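 AG83 promastigotes were kept in M199 (pH 5.5) with 10% FBS. Late-exponential cells, diluted to 2 × 10^6/ml, were exposed to varying concentrations of test compound prepared in FBS-free M199 for 48, 72 and 96 h. Viability was read by MTT at 570 nm as % survival (mean, standard error, three independent experiments). IC50 came from a log(inhibitor) vs normalised response fit.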

Data set [6] concerns pLP2-LdAI transfected promastigotes (WT-LdAI). The experiment in a line: MTT survival of LdAI over-expressing promastigotes. Type of data set: cell-based, Leishmania donovani.
For data set [7], the target named is T1, LdAI. The experiment in a line: Fluorometric titration of ligands with LdAI. Type of data set: binding. Put shortly: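 Fluorometric titrations at 298 K in 20 mM Tris, 150 mM NaCl, pH 8.0. Constant enzyme was titrated with increasing ligand (Asp, Glu or test compound), with a 300 s pre-scan delay. Excitation was 274 nm and emission was recorded 290–400 nm. Kd came from a single-site specific binding fit, Y = Bmax*X/(Kd + X).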

The target of data set [8] is T1, LdAI. The experiment in a line: Isothermal titration calorimetry with LdAI. As to conditions: for N (Drug/LdAI) / TΔS / ΔH / ΔG: ITC, direct titration; for N (Drug/LdAI) / TΔS / ΔH: 3 μM LdAI, 298 K; for ΔG: ΔG= ΔH−TΔS. Type of data set: binding. The gist of the method: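 Direct ITC at 298 K in 20 mM Tris, 150 mM NaCl, pH 8.0. LdAI in the cell was titrated with test compound: one small injection, then 25 injections. Heats of dilution were normalised by buffer titrations. A single-site model with Levenberg–Marquardt nonlinear fitting gave Ka, ΔH and ΔS, and ΔG was calculated as ΔH − TΔS.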
In general terms: In ITC the heat of successive injections is recorded.

Substrate in data set [9]: NC(=O)CC[C@H](N)C(=O)O
The experiment in a line: Competitive inhibition assay, Gln hydrolysis kinetics. The format is biochemical, Leishmania donovani. As to conditions: other: Gln as substrate, LdAI alone, no inhibitor; pH 8.0; 25.0 °C.

The results in this text go back to paper PMC5633258 (International Journal for Parasitology: Drugs and Drug …, 2017).

Consider `NC(=O)CC[C@H](N)C(=O)O` [Gln, L-glutamine], for which the Vmax on LdAI [1] stood at 267.9 ± 7.6.

`C[C@@H]1[C@H](O)[C@@H](C)/C=C/C=C/C=C/C=C/C=C/C=C/C=C/[C@H](O[C@@H]2O[C@H](C)[C@@H](O)[C@H](N)[C@@H]2O)C[C@@H]2O[C@](O)(C[C@@H](O)C[C@@H](O)[C@H](O)CC[C@@H](O)C[C@@H](O)CC(=O)O[C@H]1C)C[C@H](O)[C@H]2C(=O)O` [AmB, Amphotericin B]: the IC50 in [2] (Leishmania donovani, 48 h) is 1900 ± 600 nM; in data set [5], 600 ± 70 nM; in data set [6] (Leishmania donovani, 48 h), 2200 ± 300 nM. In addition, the “lower IC90 in wild-type than in LdAI over-expressing parasites” value is listed as “eight” in data set [2] (amastigote form) and “three” in data set [6] (promastigote form). In addition, the figures for the “increase in IC50, LdAI transfected vs non-transfected” value in data set [2] (amastigotes) and in [6] (promastigotes) were “eight” and “three”, respectively. Besides, the “increase in LdAI transcript expression (quantitative real time PCR)” value in [3] is on record as “five”; in data set [4], “four”. In data set [4], the “enhancement in LdAI transcription (semiquantitative PCR)” value is 2.5 fold.

For `N[C@@H](CC(=O)O)C(=O)O` [Asp, L-aspartic acid], the Kd at LdAI [7] amounted to 2400 ± 400 nM. On LdAI [8], the affinity, expressed as Kd, was 7700 nM; the “N (Drug/LdAI)” value worked out at 4.0 ± 0.7; the TΔS is 0.64 kcal/mol; the ΔH was -6.34 ± 0.3 kcal/mol. The ΔG on LdAI [8] was -6.98 kcal/mol.

As to `N[C@@H](CCC(=O)O)C(=O)O` [Glu, L-glutamic acid], the Kd at LdAI [7] worked out at 11600 ± 1300 nM. Besides, on LdAI [8], binding was put at a Kd of 5000 nM, the “N (Drug/LdAI)” value is given as 2.14 ± 0.6, the TΔS was -18.38 kcal/mol and the ΔH is -25.6 ± 1.1 kcal/mol. On LdAI [8], this molecule registered a ΔG of -7.22 kcal/mol.

B1: LdAI (Leishmania donovani) (protein)
chain: MEAGIEATATPAAVSRPPAAPRPGRNTRRILVLYLGGTIGMKKNAAGALEPVAGYLTEQMREMRELRESSEIAPFDIIEYAELLDSSDMNAADYCRIAADVQVHYDEYDGFLIAHGTDTMHYTASALSFLLCNLGKPVIVTGAMVALAEPYNDARRNVVIGMMIASNPKICEVCIFFNDSLFRGNRCNKVYHTYGAFRSLNYPALGVVGATDFVLKDEHLLPQPMGALKIMSDMRGRVGCYPIDPEADVDTFVALLEQKRPRSSPCAFSVTAAPSTDDSDGAQKPLLDAVLLSLNGVGSVQGVVAQQLRRIVAVAHKHNIVVCAVARDISGTLNPSEVQRLHAISPEIVYLNDMCASAAEVKLMYLFGKGLSPAKVAAAMTQNLRGEITPLLEVHAKL
B1: the Km in data set [9] is 9.5 ± 0.8 mM.

As a reminder, the IC50 is the point on the concentration scale where inhibition reaches its midpoint. Broadly, the Kd is the free concentration of one partner at which half of the binding sites on the other are occupied at equilibrium, for simple one-to-one binding. A high value points to lower affinity. Broadly, the Km is the substrate concentration at which the rate is half of its maximum.
